Values after ≈ are worked out from the molar mass of the structure shown.
What was measured:
Assay type in all cases: functional
Enterobacter cloacae = experiment: Antimicrobial activity against tetracycline-susceptible Enterobacter cloacae isolate 108 by CLSI dilution method
Procedure, shortened: (§1)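 Broth microdilution per CLSI in fresh cation-adjusted Mueller Hinton broth, kept at 4 °C before testing, with defibrinated horse blood added as appropriate. Strains were from ATCC. MIC in µg/mL. Runs were accepted when comparator antibiotics against ATCC quality-control strains fell within recommended ranges.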

Enterococcus faecalis [1] = experiment: Antimicrobial activity against tetracycline-susceptible Enterococcus faecalis isolate 103 by CLSI dilution method; procedure, shortened: as §1
Pseudomonas aeruginosa = experiment: Antimicrobial activity against tetracycline-susceptible Pseudomonas aeruginosa isolate 111 by CLSI dilution method; procedure, shortened: as §1
Staphylococcus aureus [2] = experiment: Antimicrobial activity against tetracycline-susceptible Staphylococcus aureus isolate 101 by CLSI dilution method
Streptococcus pneumoniae [3] = experiment: Antimicrobial activity against tetracycline-resistant Streptococcus pneumoniae isolate 160 harboring tetM gene by CLSI dilution method
Klebsiella pneumoniae [4] = experiment: Antimicrobial activity against tetracycline-resistant Klebsiella pneumoniae isolate 153 harboring tetA gene by CLSI dilution method
Escherichia coli [5] = experiment: Antimicrobial activity against tetracycline-susceptible Escherichia coli isolate 107 by CLSI dilution method; procedure, shortened: as §1
Staphylococcus aureus [6] = experiment: Antimicrobial activity against tetracycline-resistant Staphylococcus aureus isolate 158 harboring tetK gene by CLSI dilution method
Klebsiella pneumoniae [7] = experiment: Antimicrobial activity against tetracycline-susceptible Klebsiella pneumoniae isolate 109 by CLSI dilution method; procedure, shortened: as §1
Staphylococcus aureus [8] = experiment: Antimicrobial activity against methicillin-, tetracycline-resistant Staphylococcus aureus isolate 161 harboring tetM gene by CLSI dilution method
Acinetobacter baumannii = experiment: Antimicrobial activity against tetracycline-susceptible Acinetobacter baumannii isolate 110 by CLSI dilution method; procedure, shortened: as §1
Streptococcus pneumoniae [9] = experiment: Antimicrobial activity against tetracycline-susceptible Streptococcus pneumoniae isolate 106 by CLSI dilution method; procedure, shortened: as §1
Enterococcus faecalis [10] = experiment: Antimicrobial activity against tetracycline-resistant Enterococcus faecalis isolate 159 harboring […] gene by CLSI dilution method
Escherichia coli [11] = experiment: Antimicrobial activity against tetracycline-resistant Escherichia coli isolate 155 harboring tetA gene by CLSI dilution method

SMILES	MIC (Enterobacter cloacae) [µg/mL]	MIC (Enterococcus faecalis [1]) [µg/mL]	MIC (Pseudomonas aeruginosa) [µg/mL]	MIC (Staphylococcus aureus [2]) [µg/mL]	MIC (Streptococcus pneumoniae [3]) [µg/mL]	MIC (Klebsiella pneumoniae [4]) [µg/mL]	MIC (Escherichia coli [5]) [µg/mL]	MIC (Staphylococcus aureus [6]) [µg/mL]	MIC (Klebsiella pneumoniae [7]) [µg/mL]	MIC (Staphylococcus aureus [8]) [µg/mL]	MIC (Acinetobacter baumannii) [µg/mL]	MIC (Streptococcus pneumoniae [9]) [µg/mL]	MIC (Enterococcus faecalis [10]) [µg/mL]	MIC (Escherichia coli [11]) [µg/mL]
CN(C)[C@@H]1C(O)=C(C(N)=O)C(=O)[C@@]2(O)C(O)=C3C(=O)c4c(cc5ccc(CN6CCCCC6)cc5c4O)C[C@H]3C[C@@H]12	8 (≈ 14.2 µM)	0.5 (≈ 0.89 µM)	> 32	0.5 (≈ 0.89 µM)	0.25 (≈ 0.445 µM)	8 (≈ 14.2 µM)	2 (≈ 3.56 µM)	0.5 (≈ 0.89 µM)	8 (≈ 14.2 µM)	2 (≈ 3.56 µM)	1 (≈ 1.78 µM)	0.125 (≈ 0.223 µM)	2 (≈ 3.56 µM)	
CCNCc1ccc2c(F)c3c(c(O)c2c1)C(=O)C1=C(O)[C@]2(O)C(=O)C(C(N)=O)=C(O)[C@@H](N(C)C)[C@@H]2C[C@@H]1C3	2 (≈ 3.71 µM)	0.25 (≈ 0.463 µM)	16 (≈ 29.7 µM)	0.5 (≈ 0.927 µM)		8 (≈ 14.8 µM)	1 (≈ 1.85 µM)		4 (≈ 7.41 µM)	2 (≈ 3.71 µM)	1 (≈ 1.85 µM)	0.0313 (≈ 0.058 µM)	2 (≈ 3.71 µM)	8 (≈ 14.8 µM)
CN(C)[C@@H]1C(O)=C(C(N)=O)C(=O)[C@@]2(O)C(O)=C3C(=O)c4c(c(F)c5ccc(CNC6CC6)cc5c4O)C[C@H]3C[C@@H]12	4 (≈ 7.25 µM)	0.5 (≈ 0.907 µM)	> 32			8 (≈ 14.5 µM)	2 (≈ 3.63 µM)		4 (≈ 7.25 µM)	2 (≈ 3.63 µM)	0.25 (≈ 0.453 µM)	0.0625 (≈ 0.113 µM)	2 (≈ 3.63 µM)	8 (≈ 14.5 µM)
CCCNCc1ccc2c(OC)c3c(c(O)c2c1)C(=O)C1=C(O)[C@]2(O)C(=O)C(C(N)=O)=C(O)[C@@H](N(C)C)[C@@H]2C[C@@H]1C3	1 (≈ 1.77 µM)	0.125 (≈ 0.221 µM)	16 (≈ 28.3 µM)	0.25 (≈ 0.442 µM)	0.125 (≈ 0.221 µM)		1 (≈ 1.77 µM)	0.0625 (≈ 0.11 µM)	1 (≈ 1.77 µM)	2 (≈ 3.54 µM)	1 (≈ 1.77 µM)	0.0156 (≈ 0.0276 µM)	2 (≈ 3.54 µM)	8 (≈ 14.1 µM)
CN(C)Cc1ccc2c(N(C)C)c3c(c(O)c2c1)C(=O)C1=C(O)[C@]2(O)C(=O)C(C(N)=O)=C(O)[C@@H](N(C)C)[C@@H]2C[C@@H]1C3	32 (≈ 56.7 µM)	0.25 (≈ 0.443 µM)	> 32	0.25 (≈ 0.443 µM)	0.25 (≈ 0.443 µM)		2 (≈ 3.54 µM)	0.25 (≈ 0.443 µM)	8 (≈ 14.2 µM)	2 (≈ 3.54 µM)	16 (≈ 28.3 µM)	< 0.0156	2 (≈ 3.54 µM)	
CN(C)c1c2c(c(O)c3cc(CN4CCCC4)ccc13)C(=O)C1=C(O)[C@]3(O)C(=O)C(C(N)=O)=C(O)[C@@H](N(C)C)[C@@H]3C[C@@H]1C2	16 (≈ 27.1 µM)	0.25 (≈ 0.423 µM)	> 32	0.5 (≈ 0.846 µM)		32 (≈ 54.2 µM)	2 (≈ 3.39 µM)	0.5 (≈ 0.846 µM)		2 (≈ 3.39 µM)	16 (≈ 27.1 µM)	< 0.0156	2 (≈ 3.39 µM)	8 (≈ 13.5 µM)
CN(C)c1cccc2c(O)c3c(cc12)C[C@H]1C[C@H]2[C@H](N(C)C)C(O)=C(C(N)=O)C(=O)[C@@]2(O)C(O)=C1C3=O	> 32	1 (≈ 1.97 µM)	> 32	1 (≈ 1.97 µM)	8 (≈ 15.8 µM)	> 32		1 (≈ 1.97 µM)	> 32	2 (≈ 3.94 µM)	16 (≈ 31.5 µM)	4 (≈ 7.88 µM)	2 (≈ 3.94 µM)	> 32
COc1cccc2c(O)c3c(cc12)C[C@H]1C[C@H]2[C@H](N(C)C)C(O)=C(C(N)=O)C(=O)[C@@]2(O)C(O)=C1C3=O	> 32	0.5 (≈ 1.01 µM)	> 32		4 (≈ 8.09 µM)	> 32	> 32		> 32	0.5 (≈ 1.01 µM)	32 (≈ 64.7 µM)	2 (≈ 4.04 µM)	1 (≈ 2.02 µM)	> 32
CN(C)[C@@H]1C(O)=C(C(N)=O)C(=O)[C@@]2(O)C(O)=C3C(=O)c4c(c(Cl)c5ccc(CN6CCC6)cc5c4O)C[C@H]3C[C@@H]12	8 (≈ 14.1 µM)	0.25 (≈ 0.44 µM)	> 32	1 (≈ 1.76 µM)	0.5 (≈ 0.88 µM)	8 (≈ 14.1 µM)	2 (≈ 3.52 µM)	1 (≈ 1.76 µM)	4 (≈ 7.04 µM)	2 (≈ 3.52 µM)	2 (≈ 3.52 µM)		2 (≈ 3.52 µM)	16 (≈ 28.2 µM)
CN(C)c1c2c(c(O)c3cc(CN4CCC4)ccc13)C(=O)C1=C(O)[C@]3(O)C(=O)C(C(N)=O)=C(O)[C@@H](N(C)C)[C@@H]3C[C@@H]1C2	8 (≈ 13.9 µM)	0.125 (≈ 0.217 µM)	32 (≈ 55.5 µM)	1 (≈ 1.73 µM)	0.125 (≈ 0.217 µM)	16 (≈ 27.7 µM)	2 (≈ 3.47 µM)	0.0625 (≈ 0.108 µM)	4 (≈ 6.94 µM)	2 (≈ 3.47 µM)	1 (≈ 1.73 µM)	< 0.0156	2 (≈ 3.47 µM)	
CCCNc1c2c(c(O)c3cc(CN4CCC4)ccc13)C(=O)C1=C(O)[C@]3(O)C(=O)C(C(N)=O)=C(O)[C@@H](N(C)C)[C@@H]3C[C@@H]1C2	> 32	4 (≈ 6.77 µM)	> 32	4 (≈ 6.77 µM)	2 (≈ 3.39 µM)	> 32	16 (≈ 27.1 µM)	4 (≈ 6.77 µM)	32 (≈ 54.2 µM)		16 (≈ 27.1 µM)	0.5 (≈ 0.846 µM)	16 (≈ 27.1 µM)	> 32
CN(C)[C@@H]1C(O)=C(C(N)=O)C(=O)[C@@]2(O)C(O)=C3C(=O)c4c(cc5ccc(-c6cccnc6)cc5c4O)C[C@H]3C[C@@H]12	> 32	0.5 (≈ 0.923 µM)	> 32	1 (≈ 1.85 µM)	> 32	> 32	> 32		> 32	1 (≈ 1.85 µM)	> 32	> 32	0.25 (≈ 0.462 µM)	> 32
CN(C)[C@@H]1C(O)=C(C(N)=O)C(=O)[C@@]2(O)C(O)=C3C(=O)c4c(cc5ccc(CN6CCCC6)cc5c4O)C[C@H]3C[C@@H]12	4 (≈ 7.3 µM)	0.25 (≈ 0.457 µM)	> 32	0.5 (≈ 0.913 µM)	0.125 (≈ 0.228 µM)	4 (≈ 7.3 µM)	1 (≈ 1.83 µM)	0.25 (≈ 0.457 µM)		2 (≈ 3.65 µM)	1 (≈ 1.83 µM)	0.0625 (≈ 0.114 µM)	2 (≈ 3.65 µM)	
CN(C)c1ccc(O)c2c1C[C@H]1C[C@H]3[C@H](N(C)C)C(O)=C(C(N)=O)C(=O)[C@@]3(O)C(O)=C1C2=O [MINOCYCLINE]	2 (≈ 4.37 µM)		16 (≈ 35 µM)	0.0625 (≈ 0.137 µM)	2 (≈ 4.37 µM)	8 (≈ 17.5 µM)	0.5 (≈ 1.09 µM)	0.0313 (≈ 0.0684 µM)		8 (≈ 17.5 µM)	0.0625 (≈ 0.137 µM)	< 0.0156	16 (≈ 35 µM)	8 (≈ 17.5 µM)
